Measurements as given in ChEMBL document CHEMBL4619797, “Antiglioma Activity of Aryl and Amido-Aryl Acetamidine Derivatives Targeting iNOS: Synthesis and Biological Evaluation” (ACS Med Chem Lett, 2020).
pIC50: −log10 of the molar value. Active and inactive are the calls of the source. No cut-off for these calls is given here.

Assays:
[1] = biological target: T1, Nitric oxide synthase, inducible (Homo sapiens, UniProt P35228); test: Inhibition of recombinant N-terminal His-tagged human iNOS expressed in Escherichia coli using L-arginine as substrate preincubated for 15 mins followed by NADPH addition and measured after 20 mins by OPA/NAC reagent based HPLC-fluorimetric analysis
T1 sequence (P35228 whole entry): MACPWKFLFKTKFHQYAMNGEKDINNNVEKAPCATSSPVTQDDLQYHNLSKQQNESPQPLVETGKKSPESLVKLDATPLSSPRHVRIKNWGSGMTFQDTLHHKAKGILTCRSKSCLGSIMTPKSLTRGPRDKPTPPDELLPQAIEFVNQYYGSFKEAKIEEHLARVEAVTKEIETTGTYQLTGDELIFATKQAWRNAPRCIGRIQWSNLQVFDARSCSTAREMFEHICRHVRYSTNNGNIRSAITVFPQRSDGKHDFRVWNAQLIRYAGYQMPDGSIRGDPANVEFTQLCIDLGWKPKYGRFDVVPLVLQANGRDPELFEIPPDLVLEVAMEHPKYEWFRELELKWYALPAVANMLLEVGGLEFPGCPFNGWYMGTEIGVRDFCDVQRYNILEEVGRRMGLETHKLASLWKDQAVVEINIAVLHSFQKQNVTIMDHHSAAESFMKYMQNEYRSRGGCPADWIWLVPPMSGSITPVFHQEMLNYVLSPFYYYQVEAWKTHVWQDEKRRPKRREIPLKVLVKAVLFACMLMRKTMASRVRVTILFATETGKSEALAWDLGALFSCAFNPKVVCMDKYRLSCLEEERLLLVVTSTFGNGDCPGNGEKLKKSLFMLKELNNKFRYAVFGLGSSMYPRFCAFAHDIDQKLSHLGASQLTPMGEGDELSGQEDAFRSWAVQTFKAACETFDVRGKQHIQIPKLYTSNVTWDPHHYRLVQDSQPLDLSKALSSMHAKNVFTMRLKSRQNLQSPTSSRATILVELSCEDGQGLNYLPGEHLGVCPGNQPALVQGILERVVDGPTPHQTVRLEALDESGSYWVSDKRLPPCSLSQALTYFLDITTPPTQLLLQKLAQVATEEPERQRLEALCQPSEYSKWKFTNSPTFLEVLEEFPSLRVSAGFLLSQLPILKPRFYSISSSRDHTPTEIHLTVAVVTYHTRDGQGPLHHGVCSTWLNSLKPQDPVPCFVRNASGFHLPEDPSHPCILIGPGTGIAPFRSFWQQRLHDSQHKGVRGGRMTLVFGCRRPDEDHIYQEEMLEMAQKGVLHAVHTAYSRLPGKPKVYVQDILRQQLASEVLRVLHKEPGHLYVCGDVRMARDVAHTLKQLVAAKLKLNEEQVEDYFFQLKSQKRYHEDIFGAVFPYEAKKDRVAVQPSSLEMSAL
Method in brief: (§1)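 IC50 against human iNOS, nNOS and eNOS from experiments in triplicate at seven different concentrations; mean ± SD reported.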

[2] = biological target: T2, Nitric oxide synthase 3 (Homo sapiens) (UniProt P29474); test: Inhibition of human eNOS at 10 uM using L-arginine as substrate preincubated for 15 mins followed by NADPH addition and measured after 20 mins by OPA/NAC reagent based HPLC-fluorimetric analysis relative to control
T2 sequence (whole entry): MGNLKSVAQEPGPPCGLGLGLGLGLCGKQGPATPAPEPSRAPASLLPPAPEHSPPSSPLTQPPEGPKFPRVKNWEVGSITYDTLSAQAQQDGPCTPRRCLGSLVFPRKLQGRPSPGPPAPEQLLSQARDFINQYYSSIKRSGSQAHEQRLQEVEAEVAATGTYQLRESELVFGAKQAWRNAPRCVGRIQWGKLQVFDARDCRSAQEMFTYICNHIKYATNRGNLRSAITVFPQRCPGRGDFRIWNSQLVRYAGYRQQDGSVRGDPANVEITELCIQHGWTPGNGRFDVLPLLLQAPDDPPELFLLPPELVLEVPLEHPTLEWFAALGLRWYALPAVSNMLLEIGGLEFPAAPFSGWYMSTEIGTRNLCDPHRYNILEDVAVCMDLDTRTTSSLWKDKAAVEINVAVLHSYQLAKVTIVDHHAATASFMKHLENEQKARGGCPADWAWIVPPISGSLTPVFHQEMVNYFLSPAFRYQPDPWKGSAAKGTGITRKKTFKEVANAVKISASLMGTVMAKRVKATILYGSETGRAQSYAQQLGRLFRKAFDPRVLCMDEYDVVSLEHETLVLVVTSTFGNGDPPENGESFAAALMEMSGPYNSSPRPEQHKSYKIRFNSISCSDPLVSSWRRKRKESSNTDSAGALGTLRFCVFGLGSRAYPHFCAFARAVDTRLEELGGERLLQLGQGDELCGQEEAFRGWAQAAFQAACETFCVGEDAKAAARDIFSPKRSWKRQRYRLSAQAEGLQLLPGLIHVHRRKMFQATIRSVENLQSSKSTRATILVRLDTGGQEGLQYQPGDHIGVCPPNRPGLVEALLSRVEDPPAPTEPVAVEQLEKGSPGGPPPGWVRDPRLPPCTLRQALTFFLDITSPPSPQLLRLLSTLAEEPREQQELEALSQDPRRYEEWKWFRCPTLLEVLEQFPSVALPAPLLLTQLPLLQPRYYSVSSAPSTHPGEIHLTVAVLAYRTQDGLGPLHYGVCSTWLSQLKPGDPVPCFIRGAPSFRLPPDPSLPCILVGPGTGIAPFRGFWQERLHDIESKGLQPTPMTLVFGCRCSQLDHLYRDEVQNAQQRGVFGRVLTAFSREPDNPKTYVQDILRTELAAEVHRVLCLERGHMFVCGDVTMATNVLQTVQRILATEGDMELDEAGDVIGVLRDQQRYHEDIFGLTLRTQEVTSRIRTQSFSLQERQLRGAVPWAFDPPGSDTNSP
Method in brief: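 eNOS percent inhibition screened at 10 μM compound; mean ± SD of triplicate experiments.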

[3] = biological target: T1, Nitric oxide synthase, inducible; test: Inhibition of recombinant N-terminal His-tagged human iNOS expressed in Escherichia coli at 1 uM using L-arginine as substrate preincubated for 15 mins followed by NADPH addition and measured after 20 mins by OPA/NAC reagent based HPLC-fluorimetric analysis relative to control
Method in brief: (§2)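 Primary screen: percent inhibition of iNOS and nNOS measured at 1 μM compound; mean ± SD of triplicate experiments.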

Nitric oxide synthase 1 [4] = biological target: T3, Nitric oxide synthase 1 (Homo sapiens, UniProt P29475); test: Inhibition of recombinant human nNOS expressed in Escherichia coli at 1 uM using L-arginine as substrate preincubated for 15 mins followed by NADPH addition and measured after 20 mins by OPA/NAC reagent based HPLC-fluorimetric analysis relative to control; method in brief: as §2
T3 sequence (P29475 whole entry): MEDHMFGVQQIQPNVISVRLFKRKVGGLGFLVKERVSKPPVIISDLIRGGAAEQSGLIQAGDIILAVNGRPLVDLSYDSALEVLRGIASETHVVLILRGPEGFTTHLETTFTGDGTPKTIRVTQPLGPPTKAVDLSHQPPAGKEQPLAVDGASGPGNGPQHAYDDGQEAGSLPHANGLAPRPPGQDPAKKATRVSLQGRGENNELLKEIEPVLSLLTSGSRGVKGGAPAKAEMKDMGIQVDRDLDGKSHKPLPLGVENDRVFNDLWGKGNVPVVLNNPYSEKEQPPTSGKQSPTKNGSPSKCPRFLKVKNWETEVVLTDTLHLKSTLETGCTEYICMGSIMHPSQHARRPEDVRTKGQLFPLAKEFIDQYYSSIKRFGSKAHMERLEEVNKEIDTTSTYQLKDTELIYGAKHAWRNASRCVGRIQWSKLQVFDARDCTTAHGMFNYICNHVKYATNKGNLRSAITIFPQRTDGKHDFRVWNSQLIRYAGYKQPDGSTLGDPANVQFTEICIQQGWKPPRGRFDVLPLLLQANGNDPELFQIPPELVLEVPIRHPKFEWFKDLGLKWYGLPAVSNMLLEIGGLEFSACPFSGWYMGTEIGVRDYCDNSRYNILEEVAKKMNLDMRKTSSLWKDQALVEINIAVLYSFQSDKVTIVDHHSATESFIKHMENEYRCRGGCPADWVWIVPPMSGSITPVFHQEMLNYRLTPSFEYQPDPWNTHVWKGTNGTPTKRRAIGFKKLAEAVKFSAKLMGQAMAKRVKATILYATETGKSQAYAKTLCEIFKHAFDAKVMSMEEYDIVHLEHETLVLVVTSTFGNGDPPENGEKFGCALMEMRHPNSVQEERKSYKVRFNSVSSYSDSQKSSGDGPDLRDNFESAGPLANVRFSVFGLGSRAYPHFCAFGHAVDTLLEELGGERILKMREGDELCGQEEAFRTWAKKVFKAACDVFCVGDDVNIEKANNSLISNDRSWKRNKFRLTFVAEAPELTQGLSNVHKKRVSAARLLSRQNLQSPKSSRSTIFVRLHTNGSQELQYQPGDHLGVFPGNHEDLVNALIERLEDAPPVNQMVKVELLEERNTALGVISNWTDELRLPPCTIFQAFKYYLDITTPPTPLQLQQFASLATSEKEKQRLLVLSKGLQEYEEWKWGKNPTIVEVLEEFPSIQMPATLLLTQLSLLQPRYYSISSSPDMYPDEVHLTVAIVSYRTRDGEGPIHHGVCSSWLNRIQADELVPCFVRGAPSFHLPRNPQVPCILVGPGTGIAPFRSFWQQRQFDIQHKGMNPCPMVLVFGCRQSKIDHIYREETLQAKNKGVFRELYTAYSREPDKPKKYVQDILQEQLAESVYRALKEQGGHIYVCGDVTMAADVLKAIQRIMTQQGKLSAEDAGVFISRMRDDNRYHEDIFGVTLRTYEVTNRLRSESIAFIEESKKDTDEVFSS

C6 [5] = test: Antiproliferative activity against rat C6 cells assessed as inhibition of cell proliferation at 500 uM after 24 hrs by MTT assay; type: functional, cell-based
Method in brief: (§3)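 C6 rat glioma cells exposed 24 h to increasing concentrations (0–1500 μM); metabolic activity by MTT, expressed as percent of untreated cultures (100%); means ± SD of three replicates.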

C6 [6] = test: Antiproliferative activity against rat C6 cells assessed as inhibition of cell proliferation at 500 uM after 24 hrs by MTT assay relative to control; type: functional; settings: C6, 24 h; method in brief: as §3
C6 [7] = test: Antiproliferative activity against rat C6 cells assessed as increase in LDH release after 24 hrs by CytoTox 96 Non-Radioactive assay; type: functional, cell-based
C6 [8] = test: Antiproliferative activity against rat C6 cells assessed as reduction in cell metabolic activity after 24 hrs by MTT assay; type: functional, cell-based; method in brief: as §3
C6 [9] = test: Antiproliferative activity against rat C6 cells assessed as cell metabolic activity at 50 uM after 24 hrs by MTT assay relative to control; type: functional; method in brief: as §3
[10] = Cytotoxicity against rat CTX/TNA2 cells assessed as reduction in cell metabolic activity at 1500 uM after 24 hrs by MTT assay; type: ADME, cell-based
Method in brief: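 Rat astrocytes (CTX) exposed 24 h to increasing concentrations up to 1500 μM; metabolic activity by MTT, expressed as percent of untreated (0 μM) cultures set at 100%; means ± SD of three replicates.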

C6 [11] = test: Antiproliferative activity against rat C6 cells assessed as cell metabolic activity at 750 uM after 24 hrs by MTT assay relative to control; type: functional; method in brief: as §3
C6 [12] = test: Antiproliferative activity against rat C6 cells assessed as LDH release at 250 uM after 24 hrs by CytoTox 96 Non-Radioactive assay (reference value: 13.49%); type: functional
Nitric oxide synthase 1 [13] = biological target: T3, Nitric oxide synthase 1; test: Inhibition of recombinant human nNOS expressed in Escherichia coli using L-arginine as substrate preincubated for 15 mins followed by NADPH addition and measured after 20 mins by OPA/NAC reagent based HPLC-fluorimetric analysis; method in brief: as §1
C6 [14] = test: Antiproliferative activity against rat C6 cells assessed as cell metabolic activity at 1000 uM after 24 hrs by MTT assay relative to control; type: functional; method in brief: as §3
Homo sapiens = species on record: Homo sapiens; test: Selectivity index, ratio of IC50 for recombinant human eNOS to IC50 for recombinant N-terminal His-tagged human iNOS expressed in Escherichia coli
Method in brief: (§4)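 Ratio of IC50 values for human eNOS or nNOS to that for human iNOS, each IC50 from triplicate runs at seven concentrations.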

C6 [15] = test: Antiproliferative activity against rat C6 cells assessed as cell metabolic activity at 1500 uM after 24 hrs by MTT assay relative to control; type: functional; method in brief: as §3
Nitric oxide synthase 3 = biological target: T4, Nitric oxide synthase 3 (Homo sapiens, UniProt P29474); test: Inhibition of human eNOS using L-argininge as substrate preincubated for 15 mins followed by NADPH addition and measured after 20 mins by OPA/NAC reagent based HPLC analysis; method in brief: as §1
T4 sequence (P29474 whole entry): T2 sequence (whole entry)

C6 [16] = test: Antiproliferative activity against rat C6 cells assessed as LDH release at 500 to 1000 uM after 24 hrs by CytoTox 96 Non-Radioactive assay (reference value: 13.49%); type: functional
[17] = biological target: Nitric oxide sythases; iNOS & nNOS (Homo sapiens) (UniProt P29475+P35228); test: Selectivity index, ratio of IC50 for recombinant human nNOS expressed in Escherichia coli to IC50 for recombinant N-terminal His-tagged human iNOS expressed in Escherichia coli; method in brief: as §4
Chain of Nitric oxide sythases; iNOS & nNOS (Homo sapiens) (P29475 whole entry, looked up): as the sequence (P29475 whole entry) above
Chain of Nitric oxide sythases; iNOS & nNOS (Homo sapiens) (P35228 whole entry, looked up): as the sequence (P35228 whole entry) above

| inhibition [2] [%] | inhibition [3] [%] | inhibition (Nitric oxide synthase 1 [4]) [%] | Structure (SMILES) | also measured |
| --- | --- | --- | --- | --- |
| 3 | 81 | 47 | CC(=N)Nc1ccc(S(=O)(=O)Nc2nccs2)cc1 | – |
| 62 | 86 | 14 | CC(=N)Nc1ccc(C(=O)O)cc1 | – |
| 14 | 100 | 2 | CC(=N)Nc1nc(-c2ccccc2)cs1 | – |
| 0 | 87 | 97 | CC(=N)NCc1ccc(C(=O)Nc2ccc(F)cc2)cc1 | – |
| 0 | 84 | 96 | CC(=N)Nc1ccc(C(=O)Nc2nccs2)cc1 | – |
| 0 | 100 | 0 | CC(=N)NCc1ccc(C(=O)Nc2nccs2)cc1 | – |
| 0 | 85 | 10 | CC(=N)Nc1ccc(F)cc1 | – |
| 4 | 100 | 13 | CC(=N)Nc1nc(-c2ccc(Cl)cc2)cs1 | – |
| 0 | 100 | 0 | Br.CC(=N)Nc1ccc(C(=O)Nc2ccc(F)cc2)cc1 | Activity (C6 [7]): Dose-dependent effect; Activity (C6 [8]): Dose-dependent effect; Activity (C6 [9]): 86.45%; Activity [10]: Toxic; Activity (C6 [11]): 64.86%; Activity (C6 [12]): 22.48%; pIC50 [1]: 7.96; pIC50 (Nitric oxide synthase 1 [13]): 5.21; Activity (C6 [14]): 65.22%; Ratio IC50 (Homo sapiens): > 900; Activity (C6 [15]): 64.42%; pIC50 (Nitric oxide synthase 3): < 5.00; Activity (C6 [16]): 27%; Ratio IC50 [17]: 563; inhibition at 500 µM (C6 [6]): 31% |

The remaining lines, values behind:

| Structure (SMILES) | inhibition [2] [%] | inhibition [3] [%] | inhibition (Nitric oxide synthase 1 [4]) [%] | also measured |
| --- | --- | --- | --- | --- |
| CC(N)C(=O)Cc1cn[nH]c1 (stereo not drawn) | – | – | – | pIC50 [1]: 6.17 |
| CC(=N)NCc1cccc(CNC(=O)CCC(=O)O)c1 | – | – | – | pIC50 [1]: 6.37 |
| CC(=N)NCc1ccc(F)cc1 | 5 | 93 | 0 | – |
| CC(=N)NCc1cccc(CNC(=O)C2CCCN2)c1 (stereo not drawn) | – | – | – | Activity (C6 [5]): inactive |
| CC(=N)NCc1cccc(CN)c1 | – | – | – | Activity (C6 [5]): inactive |
| CC(=N)NCc1ccc(C(=O)O)cc1 | 4 | 70 | 0 | – |
| Cn1nnc2c(C(N)=O)ncn2c1=O [TEMOZOLOMIDE] | – | – | – | inhibition at 500 µM (C6 [6]): 12% |
